What was measured:
[1] = Plasma protein binding of the radio-complex; type: in vitro ADME; conditions: rat plasma, 37°C up to 1 hr
Summary of the method: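 Pellet re-suspended in 5% TCA and re-centrifuged. Precipitate and supernatant counted in a well-type gamma counter; binding given as protein-bound percent of total activity.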

[2] = Partition coefficient measurement log Po/w; type: physicochemical
[3] = Bio-distribution in normal control rats; type: in vivo, rat; conditions: for ID/g Bladder / ID/g Bone / ID/g Brain / ID/g Heart / ID/g Kidney / ID/g Large intestine / ID/g Liver / ID/g Lung / ID/g Muscle / ID/g Prostate / ID/g Small intestine / ID/g Spleen / ID/g Stomach / ID/g Thyroid: normal control rats; for percent-specific uptake in the prostate: normal healthy rats
Summary of the method: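 Healthy adult male Sprague Dawley rats (6–7 weeks, 200–250 g) given 200 µCi of Tc-99m-labelled test compound intravenously via a penile vein. Animals sacrificed at several post-injection times (1, 2, 4 and 6 h). Organs excised, weighed and counted in a well scintillation counter. %ID/g calculated against a standard of the injected dose. n=3, mean ± SD, ANOVA.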

[4] = Blood pharmacokinetics after intravenous administration; type: in vivo, rat; conditions: rats, i.v.
Summary of the method: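 Male Sprague Dawley rats (200–250 g) given 200 µCi of Tc-99m-labelled test compound via a penile vein. Blood drawn from the ocular vein at intervals over 0–120 min and counted in a well-type scintillation counter, expressed as counts per ml of blood. Peak times read from the activity–time curve.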

[5] = Bio-distribution in MNU + TP treated rats; type: in vivo, rat; conditions: for percent-specific uptake in the prostate: MNU + TP treated (carcinogen-induced) rats; for ID/g Bladder / ID/g Bone / ID/g Brain / ID/g Heart / ID/g Kidney / ID/g Large intestine / ID/g Liver / ID/g Lung / ID/g Muscle / ID/g Prostate / ID/g Small intestine / ID/g Spleen / ID/g Stomach / ID/g Thyroid: MNU + TP treated rats
[6] = Stability of the radio-complex with pH and time at room temperature; type: physicochemical
Summary of the method: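 Labelling: 7.4 MBq pertechnetate added to 20 µg test compound (10% ethanol) with 40 µg SnCl2·2H2O, pH 7, 10 min at room temperature in the dark. pH varied from 2 to 10 and room-temperature stability followed over time. Purity by ITLC: acetone (free pertechnetate) and pyridine:acetic acid:water 3:5:1.5 (hydrolysed fraction); strips counted with a gamma probe. Triplicates, one-way ANOVA.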

Paper electrophoresis = type: physicochemical; conditions: 300V, 1 h
Summary of the method: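 Radio-complex spotted at the central point of Whatman No. 1 paper, with sodium phosphate buffer as the mobile phase. Strip dried after the run and activity along it counted in a well-type gamma scintillation […]; the direction of migration indicates charge.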

- Plasma protein binding [1]: 86.23 ± 7.08%
- Log Po/w [2]: 0.118 ± 0.045
- ID/g Bladder ([3]; First h): 1.758±0.706 ID/g
- ID/g Bladder ([3]; Fourth h): 1.121±0.896 ID/g
- ID/g Bladder ([3]; Second h): 1.71±0.550 ID/g
- ID/g Bladder ([3]; Sixth h): 1.840±0.724 ID/g
- ID/g Bone ([3]; First h): 1.77±0.14 ID/g
- ID/g Bone ([3]; Fourth h): 0.163±0.011 ID/g
- ID/g Bone ([3]; Second h): 0.694±0.077 ID/g
- ID/g Bone ([3]; Sixth h): 0.59±0.085 ID/g
- ID/g Brain ([3]; First h): 0.217±0.065 ID/g
- ID/g Brain ([3]; Fourth h): 0.133±0.027 ID/g
- ID/g Brain ([3]; Second h): 0.064±0.005 ID/g
- ID/g Brain ([3]; Sixth h): 0.096±0.074 ID/g
- ID/g Heart ([3]; First h): 0.416±0.005 ID/g
- ID/g Heart ([3]; Fourth h): 0.535±0.274 ID/g
- ID/g Heart ([3]; Second h): 0.547±0.065 ID/g
- ID/g Heart ([3]; Sixth h): 0.557±0.061 ID/g
- ID/g Kidney ([3]; First h): 7.476±1.300 ID/g
- ID/g Kidney ([3]; Fourth h): 13.726±2.948 ID/g
- ID/g Kidney ([3]; Second h): 9.093±0.897 ID/g
- ID/g Kidney ([3]; Sixth h): 15.403±2.545 ID/g
- ID/g Large intestine ([3]; First h): 0.654±0.294 ID/g
- ID/g Large intestine ([3]; Fourth h): 0.635±0.079 ID/g
- ID/g Large intestine ([3]; Second h): 0.691±0.178 ID/g
- ID/g Large intestine ([3]; Sixth h): 0.915±0.186 ID/g
- ID/g Liver ([3]; First h): 4.44±0.836 ID/g
- ID/g Liver ([3]; Fourth h): 9.423±1.188 ID/g
- ID/g Liver ([3]; Second h): 5.293±1.504 ID/g
- ID/g Liver ([3]; Sixth h): 13.303±1.618 ID/g
- ID/g Lung ([3]; First h): 3.145±0.465 ID/g
- ID/g Lung ([3]; Fourth h): 3.354±2.237 ID/g
- ID/g Lung ([3]; Second h): 7.207±4.919 ID/g
- ID/g Lung ([3]; Sixth h): 4.292±1.191 ID/g
- ID/g Muscle ([3]; First h): 0.337±0.003 ID/g
- ID/g Muscle ([3]; Fourth h): 0.126±0.015 ID/g
- ID/g Muscle ([3]; Second h): 0.462±0.241 ID/g
- ID/g Muscle ([3]; Sixth h): 0.160±0.06 ID/g
- ID/g Prostate ([3]; First h): 0.303±0.017 ID/g
- ID/g Prostate ([3]; Fourth h): 0.298±0.079 ID/g
- ID/g Prostate ([3]; Second h): 0.518±0.133 ID/g
- ID/g Prostate ([3]; Sixth h): 0.269±0.182 ID/g
- ID/g Small intestine ([3]; First h): 0.639±0.277 ID/g
- ID/g Small intestine ([3]; Fourth h): 0.659±0.150 ID/g
- ID/g Small intestine ([3]; Second h): 1.276±0.526 ID/g
- ID/g Small intestine ([3]; Sixth h): 0.944±0.074 ID/g
- ID/g Spleen ([3]; First h): 4.002±0.245 ID/g
- ID/g Spleen ([3]; Fourth h): 8.33±1.334 ID/g
- ID/g Spleen ([3]; Second h): 5.816±0.886 ID/g
- ID/g Spleen ([3]; Sixth h): 9.04±1.165 ID/g
- ID/g Stomach ([3]; First h): 0.124±0.065 ID/g
- ID/g Stomach ([3]; Fourth h): 0.094±0.045 ID/g
- ID/g Stomach ([3]; Second h): 0.101±0.042 ID/g
- ID/g Stomach ([3]; Sixth h): 0.091±0.013 ID/g
- ID/g Thyroid ([3]; First h): 0.35±0.053 ID/g
- ID/g Thyroid ([3]; Fourth h): 0.422±0.095 ID/g
- ID/g Thyroid ([3]; Second h): 0.512±0.106 ID/g
- ID/g Thyroid ([3]; Sixth h): 0.031±0.007 ID/g
- percent-specific uptake in the prostate ([3]; 1 h after administration): 0.303%
- percent-specific uptake in the prostate ([3]; 2 h after administration): 0.518%
- percent-specific uptake in the prostate ([3]; 4 h after administration): 0.298%
- percent-specific uptake in the prostate ([3]; 6 h after administration): 0.269%
- time of first peak in blood [4]: 50 s
- time of second peak in blood [4]: 50 min
- ID/g Bladder ([5]; First h): 1.465±0.175 ID/g
- ID/g Bladder ([5]; Fourth h): 0.897±0.456 ID/g
- ID/g Bladder ([5]; Second h): 0.979±0.247 ID/g
- ID/g Bladder ([5]; Sixth h): 0.871±0.578 ID/g
- ID/g Bone ([5]; First h): 0.437±0.237 ID/g
- ID/g Bone ([5]; Fourth h): 2.24±1.062 ID/g
- ID/g Bone ([5]; Second h): 1.381±0.609 ID/g
- ID/g Bone ([5]; Sixth h): 2.038±1.163 ID/g
- ID/g Brain ([5]; First h): 0.139±0.124 ID/g
- ID/g Brain ([5]; Fourth h): 0.149±0.085 ID/g
- ID/g Brain ([5]; Second h): 0.257±0.139 ID/g
- ID/g Brain ([5]; Sixth h): 0.132±0.048 ID/g
- ID/g Heart ([5]; First h): 0.045±0.036 ID/g
- ID/g Heart ([5]; Fourth h): 0.231±0.171 ID/g
- ID/g Heart ([5]; Second h): 0.404±0.217 ID/g
- ID/g Heart ([5]; Sixth h): 0.337±0.054 ID/g
- ID/g Kidney ([5]; First h): 6.283±0.746 ID/g
- ID/g Kidney ([5]; Fourth h): 7.836±1.861 ID/g
- ID/g Kidney ([5]; Second h): 7.37±1.162 ID/g
- ID/g Kidney ([5]; Sixth h): 8.08±1.784 ID/g
- ID/g Large intestine ([5]; First h): 0.264±0.121 ID/g
- ID/g Large intestine ([5]; Fourth h): 0.878±0.439 ID/g
- ID/g Large intestine ([5]; Second h): 0.383±0.034 ID/g
- ID/g Large intestine ([5]; Sixth h): 0.973±0.641 ID/g
- ID/g Liver ([5]; First h): 3.48±0.676 ID/g
- ID/g Liver ([5]; Fourth h): 8.693±0.784 ID/g
- ID/g Liver ([5]; Second h): 6.767±0.496 ID/g
- ID/g Liver ([5]; Sixth h): 9.673±0.457 ID/g
- ID/g Lung ([5]; First h): 2.903±0.553 ID/g
- ID/g Lung ([5]; Fourth h): 1.263±0.253 ID/g
- ID/g Lung ([5]; Second h): 2.44±0.216 ID/g
- ID/g Lung ([5]; Sixth h): 1.2±0.07 ID/g
- ID/g Muscle ([5]; First h): 0.097±0.075 ID/g
- ID/g Muscle ([5]; Fourth h): 0.330±0.194 ID/g
- ID/g Muscle ([5]; Second h): 0.262±0.023 ID/g
- ID/g Muscle ([5]; Sixth h): 0.310±0.022 ID/g
- ID/g Prostate ([5]; First h): 0.913±0.172 ID/g
- ID/g Prostate ([5]; Fourth h): 0.857±0.091 ID/g
- ID/g Prostate ([5]; Second h): 0.825±0.110 ID/g
- ID/g Prostate ([5]; Sixth h): 0.673±0.064 ID/g
- ID/g Small intestine ([5]; First h): 0.482±0.554 ID/g
- ID/g Small intestine ([5]; Fourth h): 0.400±0.015 ID/g
- ID/g Small intestine ([5]; Second h): 0.563±0.037 ID/g
- ID/g Small intestine ([5]; Sixth h): 0.378±0.193 ID/g
- ID/g Spleen ([5]; First h): 3.873±0.600 ID/g
- ID/g Spleen ([5]; Fourth h): 4.61±0.026 ID/g
- ID/g Spleen ([5]; Second h): 6.76±0.911 ID/g
- ID/g Spleen ([5]; Sixth h): 8.77±0.645 ID/g
- ID/g Stomach ([5]; First h): 0.142±0.038 ID/g
- ID/g Stomach ([5]; Fourth h): 0.112±0.033 ID/g
- ID/g Stomach ([5]; Second h): 0.091±0.029 ID/g
- ID/g Stomach ([5]; Sixth h): 0.069±0.023 ID/g
- ID/g Thyroid ([5]; First h): 0.356±0.163 ID/g
- ID/g Thyroid ([5]; Fourth h): 0.654±0.099 ID/g
- ID/g Thyroid ([5]; Second h): 0.698±0.037 ID/g
- ID/g Thyroid ([5]; Sixth h): 0.684±0.198 ID/g
- percent radiochemical purity ([6]; pH 2): 92.72%
- percent radiochemical purity ([6]; pH 4): 97.24%
- percent radiochemical yield ([6]; pH 10): 86.84%
- charge of the radio-complex (Paper electrophoresis): neutral
Substance: Tc-99m-17-oxo-17a-aza-D-homo-5-androsten-3 β-ylphenoxyacetate [Tc-99m-17a-aza steroid]
- percent-specific uptake in the prostate ([5]; 1 h after administration): 0.913%
- percent-specific uptake in the prostate ([5]; 2 h after administration): 0.825%
- percent-specific uptake in the prostate ([5]; 4 h after administration): 0.857%
- percent-specific uptake in the prostate ([5]; 6 h after administration): 0.673%
